Consider 5 compounds from ChEMBL document CHEMBL1123079, “Synthesis and biological activity of a novel adenosine analogue, 3-beta-D-ribofuranosylthieno[2,3-d]pyrimidin-4-one” (1985).

In assay [1] the test system is L1210. Kind of assay: The concentration required to inhibit the growth of L-1210 leukemic cells was evaluated; 1E-3 to 1E-4. Type of assay: functional, cell-based. The following applies: Mus musculus.
The subject of assay [2] is L1210. Kind of assay: The concentration requiredi (cytidine+2'deoxycytidine) to inhibit the growth of L-1210 leukemic cells was evaluated. In kind it is functional, cell-based. The conditions noted are these: Mus musculus.
Assay [3] concerns L1210. Kind of assay: The compound was tested for inhibition of L-1210 leukemic cell growth at 10 e-4 M along with 10e-5 M adenine. In kind it is functional, Mus musculus. On the set-up: scale not given: the % may be the effect or the level left. In short, it runs like this:
(§1)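 Static suspension cultures of murine L-1210 leukemic cells were grown in Fischer's medium with test compound at 10^-4 M plus 10^-5 M adenine or 10^-5 M adenosine. Read-out was the initial growth rate, the increase in cell number during the first 24 h of incubation, relative to untreated control cells (%).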

In assay [4] the test system is L1210. Kind of assay: The compound was tested for inhibition of L-1210 leukemic cell growth at 10 e-4 M along with 10e-5 M adenosine. Further details: scale not given: the % may be the effect or the level left. Type of assay: functional, Mus musculus. In short, it runs like this:
as §1

In assay [5] the test system is L1210. Kind of assay: The compound was tested for inhibition of L-1210 leukemic cell growth at 5 x 10 e-5 M. In kind it is functional, Mus musculus. On the set-up: scale not given: the % may be the effect or the level left. In short, it runs like this:
(§2)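 Murine L-1210 leukemic cells were grown in static suspension culture in Fischer's medium. Test compound was added at 5 × 10^-5 or 10^-4 M alone. Initial growth rate is the rate of increase in cell number over the first 24 h of incubation, expressed as % of untreated control. Values are mean (±SD), n = 5.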

In assay [6] the test system is L1210. Kind of assay: The compound was tested for inhibition of L-1210 leukemic cell growth at 5 x 10 e-5 M along with 10e-5 M adenine. Type of assay: functional, Mus musculus. On the set-up: scale not given: the % may be the effect or the level left. In short, it runs like this:
(§3)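 L-1210 cells were held in static suspension in Fischer's medium with test compound at 5 × 10^-5 M plus either 10^-5 M adenine or 10^-5 M adenosine. Cell numbers were counted, and the rate of increase over the first 24 h was taken as the initial growth rate, given as % of untreated control. Values are means, n = 2.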

Assay [7] deals with L1210. Kind of assay: The compound was tested for inhibition of L-1210 leukemic cell growth at 5 x 10 e-5 M along with 10e-5 M adenosine. Type of assay: functional, Mus musculus. Further details: scale not given: the % may be the effect or the level left. In short, it runs like this:
as §3

Assay [8] has as its system L1210. Kind of assay: The compound was tested for inhibition of L-1210 leukemic cell growth at 10 e-4 M. Type of assay: functional, Mus musculus. On the set-up: scale not given: the % may be the effect or the level left. In short, it runs like this: as §2
In assay [9] the test system is L1210. Kind of assay: The concentration required to inhibit the growth of L-1210 leukemic cells was evaluated; 1E-4 to 5E-4. In kind it is functional, cell-based. The following applies: Mus musculus.
Assay [10] deals with L1210. Kind of assay: The concentration required (hypoxanthine+uridine) to inhibit the growth of L-1210 leukemic cells was evaluated; 2E-4 to 2E-5. In kind it is functional, cell-based. The following applies: Mus musculus.
For assay [11], the system named is L1210. Kind of assay: The concentration required to inhibit the growth of L-1210 leukemic cells was evaluated; 1E-4 to 1E-5. In kind it is functional, cell-based. The following applies: Mus musculus.

SMILES strings stand for the structures.

For the compound `Nc1ccn([C@@H]2O[C@H](CO)[C@@H](O)[C@H]2O)c(=O)n1`, the figures for the Concentration in assay [1] and in assay [2] were 1 mM and 100 µM, respectively.
In the case of `O=c1c2ccsc2ncn1C1O[C@H](CO)[C@@H](O)[C@H]1O` (some centres not stated), the Control in [3] amounted to 25%; in [4], 50%; in [5], 32%; in assay [6] it was 52%; in assay [7], 57%; in [8], 16%.
Compound `O=c1ccn([C@@H]2O[C@H](CO)[C@@H](O)[C@H]2O)c(=O)[nH]1` showed a Concentration in assay [1] of 1 mM.
As for `Nc1ccn([C@H]2C[C@H](O)[C@@H](CO)O2)c(=O)n1`, the Concentration in assay [9] came out at 100 µM.
`Cc1cn([C@H]2C[C@H](O)[C@@H](CO)O2)c(=O)[nH]c1=O`: the Concentration in assay [10] was found to be 200 µM; in assay [11] it was 100 µM.
